Source: PubChem BioAssay (several laboratories)
Compounds with a hit are over-represented: about 2% of the library has one in this group of screens.
MC4R ag barr = activates human MC4R beta-arrestin recruitment; P32245; 360,000 tested, 0.98% active; activation, % at 8.9 µM; U2OS MC4R beta-arrestin complementation, luminescence; percent of melanotan II response, DMSO zero;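 active = activation above a per-plate cutoff, the mean activation of sample wells on that plate plus 3 SD, cut at about 8% in these data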
Target sequence (P32245 whole entry, looked up): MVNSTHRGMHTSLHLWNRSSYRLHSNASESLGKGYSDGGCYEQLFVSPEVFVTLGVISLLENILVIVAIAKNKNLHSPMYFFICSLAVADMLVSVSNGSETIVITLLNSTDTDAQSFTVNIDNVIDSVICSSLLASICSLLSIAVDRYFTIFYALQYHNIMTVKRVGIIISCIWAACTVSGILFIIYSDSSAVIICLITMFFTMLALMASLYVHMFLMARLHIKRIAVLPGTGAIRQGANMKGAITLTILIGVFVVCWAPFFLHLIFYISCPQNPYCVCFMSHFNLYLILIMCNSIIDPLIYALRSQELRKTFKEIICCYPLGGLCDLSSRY
CHOP UPR activ = activators of apoptotic arm of unfolded protein response (CHOP). CHO-CHOP luciferase reporter, UPR activation, luminescence; percent of tunicamycin response over DMSO baseline. activation, % at 10 µM. 330,000 tested, 0.34% active. AID 449763;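 active = at 10 µM dose, activation of 40% or more, normalized to positive control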
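Material: CHO-CHOP cells, stable luciferase reporter of PERK-eIF2a-CHOP signalling; quantity: 500 reporter cells seeded per well; buffer or medium: F12 medium containing 10% fetal bovine serum; compound: one dose, 10 µM in 0.5% DMSO; incubation: 6 h compound treatment, 37 °C; measured by: Steady-Glo luciferase luminescence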
MC4R antagonist = human MC4R antagonism in cAMP assay | P32245 | MC4R-expressing cells, MTII-stimulated cAMP, LANCE TR-FRET | inhibition, % at 6.5 µM | 360,000 tested, 0.48% active | AID 540295;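 active = inhibition above its plate's cutoff, the mean of tested wells on that plate plus 3 SD, cut at about 29% in these data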
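system = U2OS cells with stable human MC4R expression | also added = Melanotan II challenge after compound preincubation | dosing = one concentration, 6.5 µM nominal | incubation = compound 30 min, challenge 1 h, detection 1 h | measured by = TR-FRET with Eu-cAMP and labeled anti-cAMP, 671 nm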
UPR XBP1 act = adaptive UPR (XBP1) activation; CHO-XBP1 luciferase reporter, IRE1-XBP1 UPR activation, luminescence; percent of tunicamycin response, DMSO as zero; activation, % at 20 µM; 330,000 tested, 0.33% active; AID 463104;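 active = versus positive control, 20 µM dose yields 30% or more activation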
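Material: CHO-XBP1 cells stably carrying IRE1-XBP1-driven luciferase reporter / Amount: 1000 cells per well / Compound: 20 µM, 1% DMSO / Times: 6 h treatment, 37 °C / Detection: luciferase luminescence / Measure: % activation of reporter signal versus tunicamycin and DMSO controls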
Bfl-1 A1 inh = inhibitors of the anti-apoptotic protein A1, read as caspase activation. MEF A1-2A-BIM cells, Caspase-Glo 3/7 luminescence, 3 h; percent of clofoctol response, vehicle zero. 330,000 tested, 0.066% active. caspase activation, % (test concentration not listed);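 active = over half of replicate activation scores above 10%, or exactly half above 10 with the replicate mean above 10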
UPR XBP1 confirm = adaptive UPR (XBP1) activation, confirmed. activation, % at 20 µM. 1,000 tested, 63% active. CHO-XBP1 IRE1-XBP1 luciferase reporter, luminescence. shares compounds with UPR XBP1 act;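 active = reporter signal at least 30% of the positive control's activation in two or more of four replicate wells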
Hits are given with their value; 0 = inactive; - = no result shown.

SMILES	MC4R ag barr	CHOP UPR activ	MC4R antagonist	UPR XBP1 act	Bfl-1 A1 inh	UPR XBP1 confirm
Clc1ccc(-c2ccc(-c3nn4c(-c5ccco5)nnc4s3)o2)cc1	0	0	0	90.7	0	0
CCCCCC1CCC(c2ccc(/C(N)=N/O)cc2)CC1 (centres undefined)	0	0	0	32	0	0
COc1ccc(C2CC(c3c(-c4ccccc4)c4cc(Cl)ccc4[nH]c3=O)=NN2S(C)(=O)=O)cc1 (centres undefined)	0	0	0	49.9	0	139.9
CC(C)CCn1c(=O)c(C(=O)N/N=C/c2cccc(F)c2)c(O)c2ccccc21	0	0	0	36.8	0	0
CCc1ccc(NC(=O)c2cc(-c3ccc(OC)cc3)on2)cc1	0	0	0	0	0	-
Cc1ccc(N=Cc2c(O)n(-c3ccc4c(c3)OCO4)c(=O)c3ccccc23)cc1	0	0	0	35	0	27
O=C(CSc1ccc2nnc(-c3ccc(Cl)cc3)n2n1)N1CCc2ccccc21	0	0	0	30.0	0	0
CC1(C(=O)NS(=O)(=O)c2ccc(Cl)cc2)CCN1C(=O)C1CC1 (centres undefined)	0	-	0	-	-	-
Cc1ccc(S(=O)(=O)N2C[C@H]3n4c(=O)ccc(=O)n4C[C@H](OC(=O)NCc4ccco4)[C@@]3(O)C2)cc1	0	-	0	-	-	-
Cn1cc(-c2ccc(Cl)cc2)cc(C#N)c1=O	0	0	0	0	0	-
COCc1cc(C)nc(SCC(=O)c2ccc(O)c(O)c2)c1C#N	0	0	0	41	0	43
CCc1nc2ccc(C(=O)Nc3cccc(NS(C)(=O)=O)c3)cn2c1N(C)C(=O)c1cccc(OC)c1	0	-	0	-	-	-
CCN(CC)S(=O)(=O)c1ccc2c(c1)C(=NO)c1cc(S(=O)(=O)N(CC)CC)ccc1-2	0	0	0	52	0	79
Cc1ccccc1C(=O)N(C)[C@H]1C[C@H]2c3[nH]c4ccccc4c3CCN2C(=O)[C@H]1[C@H](C)O	0	-	0	-	-	-
Cc1c(CN2CCN(CC(C)(C)C)C(CCO)C2)[nH]c2ccccc12 (centres undefined)	0	0	0	0	0	-
CCCCC1CCC(C(=O)N(CC(C)C)c2c(N)n(CCCC)c(=O)[nH]c2=O)CC1 (centres undefined)	0	0	0	39.2	0	37.9
COCc1cc(C)nc2sc(C(=O)Nc3ccccc3F)c(N)c12	0	0	0	0	0	-
Cc1cc(C(=O)NNC(=O)c2ccccc2[N+](=O)[O-])c(C)o1	0	0	0	58.6	0	0
Cc1cccc(CC(=O)NCCS(=O)(=O)N2CCN(c3ccccc3)CC2)c1	0	-	0	-	-	-
O=C(N/N=C/c1ccc(Cl)cc1)c1sccc1OCc1ccc(F)cc1	0	0	0	50.4	0	55.2
Cc1ccc(S(=O)(=O)N2C[C@H]3N(C(=O)OC(C)C)N(C(=O)OC(C)C)C[C@H](OC(=O)Nc4c(C)noc4C)[C@@]3(O)C2)cc1	0	-	0	-	-	-
Nc1ccc(S(=O)(=O)c2ccc(N3CCOCC3)c(N)c2)cc1	0	-	0	-	-	-
Cc1ccc(-c2nnn(CC(=O)N(Cc3cccs3)C(C(=O)NC3CCCCC3)c3ccco3)n2)o1 (centres undefined)	0	0	0	47.8	0	38.5
Cc1ccc2c(c1)C(=O)C(=O)N2Cc1ccc(Br)cc1	0	0	0	52.4	5.9	39.9
CC1=C(C(=O)OCc2ccccc2)C(c2ccc([N+](=O)[O-])cc2)NC(=O)N1CCCC(=O)O (centres undefined)	0	0	0	53	0	0
SMILES	MC4R ag barr	CHOP UPR activ	MC4R antagonist	UPR XBP1 act	Bfl-1 A1 inh	UPR XBP1 confirm
Cc1noc(C)c1NC(=O)N(C)C[C@@H]1Oc2ncc(Br)cc2C(=O)N([C@@H](C)CO)C[C@H]1C	0	-	0	-	-	-
CCCCN1C(=O)C(=O)c2cc(Cl)ccc21	0	0	0	42.4	0	38.5
COc1cc(NC(=O)c2ccco2)c(C(=O)OCC(=O)c2c[nH]c3ccccc23)cc1OC	0	0	0	131	0	152
CCOc1ccccc1NC(=O)Cn1c(=O)n(-c2ccccc2)c(=O)c2oc3ccccc3c21	0	0	0	65.0	0	94.1
O=C(N/N=C/c1ccc[nH]1)c1ccccc1OCc1ccc(F)cc1	0	0	0	0	0	-
COc1cc(C)ccc1S(=O)(=O)NC(=O)C1(C)CCN1C(=O)Cc1ccccc1Cl (centres undefined)	0	-	0	-	-	-
CC(=O)N1CCC(C(=O)Nc2cc(S(=O)(=O)N3CCCCC3)ccc2C)CC1	0	-	0	-	-	-
Cc1ccc(/C=C/C(=O)c2cc(Br)ccc2OC(=O)c2ccco2)cc1	0	0	0	54	0	108
CC1(C(=O)NCCc2ccccc2)Cc2c(-c3ccc(C(N)=O)cc3)ccnc2O1 (centres undefined)	0	-	0	-	-	-
O=c1[nH][nH]c(-c2ccccc2)c1-c1ccccc1	0	-	0	-	-	-
OC[C@@H]1CN(Cc2cccnc2)C[C@H](n2cnc3c(NC4CCCC4)ncnc32)O1	0	-	0	-	-	-
CCCNC(=O)c1ccc2c(=O)c(O)c(-c3ccc(OC)cc3)[nH]c2c1	0	0	0	62.6	0	55.8
CCc1nc2ccc(C(=O)Nc3cccc(OCC(=O)N(C)C)c3)cn2c1N(CCC(C)C)CCN(C)C	0	-	0	-	-	-
N#CCn1c2ccccc2c2nc3ccccc3nc21	0	0	0	0	0	-
Cn1cc(CN2CCC(C(=O)N3CCCC3)CC2)c(-c2ccccc2F)n1	0	0	0	0	0	-
CCC(C)n1c(NC(=O)c2ccccc2)c(C#N)c2nc3ccccc3nc21 (centres undefined)	0	0	0	63.0	0	0
OC[C@@H]1CN(Cc2ccc(-c3ccccc3)cc2)C[C@H](n2cnc3c(NCc4ccncc4)ncnc32)O1	0	-	0	-	-	-
